# Experimental data: ChEMBL document CHEMBL1141513, “Synthesis and evaluation of [123I] labeled iodovinyl amino acids syn-, anti-1-amino-3-[2-iodoethenyl]-cyclobutane-1-carboxylic acid, and 1-amino-3-iodomethylene-cyclobutane-1-carboxylic acid as potential SPECT brain tumor imaging agents” (Bioorg Med Chem Lett, 2008); call rule not given here
# Legend:
# [1] = Drug uptake in tumor cells in Fischer rat transplanted with rat 9L cells after 60 mins; assay type: ADME, Neoplasm; settings: read-out: Drug uptake
# Summary of the method: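 Fischer rats bearing intracranially implanted 9L gliosarcoma tumours received the [123I]-labelled amino acid by injection. Radioactivity in tumour and normal tissues was counted at 30, 60 and 120 min post-injection, with n=5 per time point. Values were expressed as percent injected dose per gram tissue (%ID/g).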
# Rattus norvegicus = organism: Rattus norvegicus; assay: Ratio of drug uptake in tumor to brain in Fischer rat transplanted with rat 9L cells; assay type: ADME, organism-based
# Summary of the method: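 Fischer rats with intracranial 9L gliosarcoma received [123I] tracer; tumor and brain radioactivity measured at 30, 60, 120 min p.i. (n=5 per time point) as %ID/g, ratio taken as tumor over brain uptake.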
# 9L [2] = assay: Inhibition of drug uptake in rat 9L cells; assay type: cell-based
# Summary of the method: (§1)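 9L rat gliosarcoma cells incubated with [123I] tracer in HBSS for 30 min at 37°C, with or without 10 mM BCH (L-type transport inhibitor) or MeAIB (A-type inhibitor); uptake expressed as %ID per 1×10^6 cells, inhibition relative to uninhibited controls; significance by 1-way ANOVA.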
# 9L [3] = assay: Inhibition of drug uptake in rat 9L cells in presence of 10 mM BCH relative to control; assay type: cell-based; summary of the method: as §1
# [4] = Drug uptake in tumor cells of Fischer rat brain transplanted with rat 9L cells; assay type: ADME, cell-based; settings: read-out: Drug uptake
# Summary of the method: (§2)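 [123I]-labelled amino acid given to Fischer rats bearing intracranially implanted 9L gliosarcoma; tumor and normal tissue radioactivity counted at 30, 60 and 120 min post injection, n=5 per time point; expressed as percent injected dose per gram tissue (%ID/g).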
# [5] = Drug uptake in normal brain tissue in Fischer rat transplanted with rat 9L cells; assay type: ADME, tissue-based; summary of the method: as §2
# 9L [6] = assay: Inhibition of drug uptake in rat 9L cells in presence of 10 mM MeAIB relative to control; assay type: cell-based; summary of the method: as §1
SMILES,tissue uptake at 1 h [1],Ratio (Rattus norvegicus),Drug uptake (9L [2]),Drug uptake (9L [3]),tissue uptake [4],tissue uptake [5],Activity (9L [6])
N[C@]1(C(=O)O)C[C@@H](C[18F])C1,2.5 %ID/g,8.9,–,–,–,–,–
NC1(C(=O)O)CC(=C[123I])C1 (configuration not stated),–,4.7,8.4 %ID,92.3%,0.83 %ID/g,< 0.4 %ID/g,–
N[C@]1(C(=O)O)C[C@@H](/C=C/[123I])C1,–,6.5,8.4 %ID,92.3%,0.83 %ID/g,< 0.4 %ID/g,–
N[C@]1(C(=O)O)C[C@H](/C=C/[123I])C1,–,7.3,8.4 %ID,92.3%,0.83 %ID/g,< 0.4 %ID/g,Not Active
N[C@]1(C(=O)O)C[C@H](C[18F])C1,1.59 %ID/g,6.9,–,–,–,–,–
N[C@]1(C(=O)O)C[C@@H]([18F])C1 [FLUCICLOVINE F18],1.72 %ID/g,6.6,–,–,–,–,–
